From ChEMBL document CHEMBL1806376, “Synthesis and biological properties of macrolactam analogs of the natural product macrolide (-)-A26771B” (2011)

Columns and labels:
Format in all cases: functional
Staphylococcus aureus [1] = experiment: Antibacterial activity against methicillin-resistant Staphylococcus aureus Sa2 by broth microdilution method
Procedure, shortened: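 Broth microdilution run according to the CLSI method.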

Haemophilus influenzae [2] = experiment: Antibacterial activity against Haemophilus influenzae ATCC 31517 by broth microdilution method
Procedure, shortened: (§1)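 MIC values determined by broth microdilution following the CLSI method.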

Streptococcus pneumoniae [3] = experiment: Antibacterial activity against Streptococcus pneumoniae Pen9 IV381-221 by broth microdilution method; procedure, shortened: as §1
Enterococcus faecalis = experiment: Antibacterial activity against Enterococcus faecalis ATCC 29212 by broth microdilution method; procedure, shortened: as §1
Enterococcus faecium = experiment: Antibacterial activity against Enterococcus faecium 1 by broth microdilution method; procedure, shortened: as §1
Staphylococcus aureus [4] = experiment: Antibacterial activity against Staphylococcus aureus oxford by broth microdilution method; procedure, shortened: as §1
Staphylococcus aureus [5] = experiment: Antibacterial activity against Staphylococcus aureus ATCC 25923 by broth microdilution method; procedure, shortened: as §1
Pseudomonas aeruginosa = experiment: Antibacterial activity against Pseudomonas aeruginosa ATCC 27853 by broth dilution method; procedure, shortened: as §1
Haemophilus influenzae [6] = experiment: Antibacterial activity against efflux knock-out Haemophilus influenzae LS2 by broth microdilution method; procedure, shortened: as §1
Streptococcus pneumoniae [7] = experiment: Antibacterial activity against Streptococcus pneumoniae ATCC 49619 by broth microdilution method; procedure, shortened: as §1
Staphylococcus aureus [8] = experiment: Antibacterial activity against Staphylococcus aureus ATCC 25923 by broth microdilution method in presence of 10% human serum
Procedure, shortened: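 MIC determined by broth microdilution per the CLSI method, with 10% human serum added to the medium.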

Escherichia coli = experiment: Antibacterial activity against Escherichia coli ATCC 25922 by broth microdilution method; procedure, shortened: as §1
Staphylococcus aureus [9] = experiment: Antibacterial activity against Staphylococcus aureus ATCC 13709 by broth microdilution method; procedure, shortened: as §1
[10] = Staphylococcus aureus, Sa2, read-out: MIC
[11] = Haemophilus influenzae, ATCC 31517, read-out: MIC
[12] = Streptococcus pneumoniae, Pen9 IV381-221, read-out: MIC
[13] = Enterococcus faecalis, ATCC 29212, read-out: MIC
[14] = Enterococcus faecium, 1, read-out: MIC
[15] = Staphylococcus aureus, oxford, read-out: MIC
[16] = Staphylococcus aureus, ATCC 25923, read-out: MIC
[17] = Haemophilus influenzae, LS2, read-out: MIC
[18] = Streptococcus pneumoniae, ATCC 49619, read-out: MIC
[19] = Staphylococcus aureus, ATCC 13709, read-out: MIC

Measured: MIC

CO[C@H]1CCCCCCCCC[C@@H](C)OC(=O)CCC1=O
> 64 µg/mL: Staphylococcus aureus [1]; [10] | Haemophilus influenzae [2]; [11] | Streptococcus pneumoniae [3]; [12] | Enterococcus faecalis; [13] | Enterococcus faecium; [14] | Staphylococcus aureus [4]; [15] | Staphylococcus aureus [5]; [16] | Pseudomonas aeruginosa | Streptococcus pneumoniae [7]; [18] | Staphylococcus aureus [8]; [16] | Escherichia coli | Staphylococcus aureus [9]; [19]
64 µg/mL: Haemophilus influenzae [6]; [17]

CO[C@H]1CCCCCCCCC[C@@H](C)OC(=O)/C(C)=C/C1=O
> 64 µg/mL: Staphylococcus aureus [1]; [10] | Haemophilus influenzae [2]; [11] | Streptococcus pneumoniae [3]; [12] | Enterococcus faecalis; [13] | Enterococcus faecium; [14] | Staphylococcus aureus [4]; [15] | Staphylococcus aureus [5]; [16] | Pseudomonas aeruginosa | Haemophilus influenzae [6]; [17] | Streptococcus pneumoniae [7]; [18] | Staphylococcus aureus [8]; [16] | Escherichia coli | Staphylococcus aureus [9]; [19]

CO[C@H]1CCCCCCCCC[C@@H](C)OC(=O)C(Sc2ccccc2)CC1=O (some centres not stated)
2 µg/mL: Staphylococcus aureus [1]; [10] | Haemophilus influenzae [6]; [17] | Streptococcus pneumoniae [7]; [18]
16 µg/mL: Staphylococcus aureus [8]; [16]
1 µg/mL: Streptococcus pneumoniae [3]; [12] | Staphylococcus aureus [4]; [15] | Staphylococcus aureus [5]; [16] | Staphylococcus aureus [9]; [19]
> 64 µg/mL: Haemophilus influenzae [2]; [11] | Enterococcus faecalis; [13] | Enterococcus faecium; [14] | Pseudomonas aeruginosa | Escherichia coli

CO[C@H]1CCCCCCCCC[C@@H](C)OC(=O)C(S(=O)(=O)c2ccccc2)CC1=O (some centres not stated)
32 µg/mL: Haemophilus influenzae [2]; [11] | Staphylococcus aureus [8]; [16]
2 µg/mL: Staphylococcus aureus [1]; [10] | Streptococcus pneumoniae [3]; [12] | Haemophilus influenzae [6]; [17]
4 µg/mL: Enterococcus faecalis; [13] | Enterococcus faecium; [14] | Streptococcus pneumoniae [7]; [18]
> 64 µg/mL: Pseudomonas aeruginosa | Escherichia coli
1 µg/mL: Staphylococcus aureus [4]; [15] | Staphylococcus aureus [5]; [16] | Staphylococcus aureus [9]; [19]

C[C@@H]1CCCCCCCCC[C@H](O)C(=O)CC(SCC(F)(F)F)C(=O)O1 (some centres not stated)
> 64 µg/mL: Pseudomonas aeruginosa | Escherichia coli
32 µg/mL: Haemophilus influenzae [2]; [11] | Staphylococcus aureus [8]; [16]
1 µg/mL: Staphylococcus aureus [1]; [10] | Staphylococcus aureus [4]; [15] | Staphylococcus aureus [5]; [16] | Staphylococcus aureus [9]; [19]
2 µg/mL: Haemophilus influenzae [6]; [17]
4 µg/mL: Streptococcus pneumoniae [3]; [12] | Enterococcus faecalis; [13] | Enterococcus faecium; [14] | Streptococcus pneumoniae [7]; [18]

CO[C@H]1CCCCCCCCC[C@@H](C)OC(=O)C2CC2C1=O (mixture of isomers)
> 64 µg/mL: Staphylococcus aureus [1]; [10] | Haemophilus influenzae [2]; [11] | Streptococcus pneumoniae [3]; [12] | Enterococcus faecalis; [13] | Enterococcus faecium; [14] | Staphylococcus aureus [4]; [15] | Staphylococcus aureus [5]; [16] | Pseudomonas aeruginosa | Haemophilus influenzae [6]; [17] | Streptococcus pneumoniae [7]; [18] | Staphylococcus aureus [8]; [16] | Escherichia coli | Staphylococcus aureus [9]; [19]

CO[C@H]1CCCCCCCCC[C@@H](C)OC(=O)C2OC2C1=O (single isomer, unassigned; diastereomer 1)
64 µg/mL: Streptococcus pneumoniae [3]; [12] | Enterococcus faecalis | Staphylococcus aureus [4]; [15] | Staphylococcus aureus [5]; [16] | Streptococcus pneumoniae [7]; [18]
32 µg/mL: Enterococcus faecium; [14] | Staphylococcus aureus [9]; [19]
> 64 µg/mL: Staphylococcus aureus [1]; [10] | Haemophilus influenzae [2]; [11] | Pseudomonas aeruginosa | Haemophilus influenzae [6]; [17] | Staphylococcus aureus [8]; [16]

COC1CCCCCCCCC[C@@H](C)NC(=O)/C=C/C1=O (single isomer, unassigned; diastereomer 1)
> 64 µg/mL: Pseudomonas aeruginosa | Escherichia coli
0.25 µg/mL: Haemophilus influenzae [6]; [17]
1 µg/mL: Staphylococcus aureus [1]; [10] | Staphylococcus aureus [4]; [15] | Staphylococcus aureus [5]; [16] | Staphylococcus aureus [9]; [19]
8 µg/mL: Streptococcus pneumoniae [3]; [12] | Staphylococcus aureus [8]; [16]
0.5 µg/mL: Enterococcus faecium
2 µg/mL: Haemophilus influenzae [2]; [11] | Enterococcus faecalis | Streptococcus pneumoniae [7]; [18]

COC1CCCCCCCCC[C@@H](C)NC(=O)/C=C/C1=O (single isomer, unassigned; diastereomer 2)
0.5 µg/mL: Staphylococcus aureus [1] | Enterococcus faecium; [14] | Staphylococcus aureus [4] | Staphylococcus aureus [9]
8 µg/mL: Streptococcus pneumoniae [3] | Staphylococcus aureus [8]
1 µg/mL: Staphylococcus aureus [5]
2 µg/mL: Haemophilus influenzae [2] | Enterococcus faecalis; [13] | Streptococcus pneumoniae [7]
0.25 µg/mL: Haemophilus influenzae [6]

CO[C@H]1CCCCCCCCC[C@@H](C)OC(=O)C2OC2C1=O (stereo in doubt; 16b)
>64 µg/mL: Streptococcus pneumoniae [3] | Enterococcus faecium | Staphylococcus aureus [4] | Staphylococcus aureus [5] | Streptococcus pneumoniae [7] | Staphylococcus aureus [9]
> 64 µg/mL: Enterococcus faecalis; [13] | Escherichia coli
